According to ChEMBL document CHEMBL3596131, “Discovery of a novel trans-1,4-dioxycyclohexane GPR119 agonist series” (Bioorg Med Chem Lett, 2015):

Key:
[1] = biological target: T1, Glucose-dependent insulinotropic receptor (Homo sapiens) (UniProt Q8TDV5); test: Agonist activity at human GPR119 by HTRF cAMP assay relative to AR231453; assay type: functional
T1 sequence (whole entry): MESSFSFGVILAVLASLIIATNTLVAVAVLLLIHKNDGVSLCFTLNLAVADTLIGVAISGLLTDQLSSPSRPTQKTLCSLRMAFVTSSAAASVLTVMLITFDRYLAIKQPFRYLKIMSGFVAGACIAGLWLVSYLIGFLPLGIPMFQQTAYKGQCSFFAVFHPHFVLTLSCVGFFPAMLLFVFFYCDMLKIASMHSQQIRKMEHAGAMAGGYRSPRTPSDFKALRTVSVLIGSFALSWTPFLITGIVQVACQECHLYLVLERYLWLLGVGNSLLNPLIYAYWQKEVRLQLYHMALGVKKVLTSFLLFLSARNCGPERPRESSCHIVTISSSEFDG

[2] = biological target: T2, Glucose-dependent insulinotropic receptor (Rattus norvegicus, UniProt Q7TQN8); test: Agonist activity at rat GPR119 by HTRF cAMP assay; assay type: functional
T2 sequence (Q7TQN8 whole entry): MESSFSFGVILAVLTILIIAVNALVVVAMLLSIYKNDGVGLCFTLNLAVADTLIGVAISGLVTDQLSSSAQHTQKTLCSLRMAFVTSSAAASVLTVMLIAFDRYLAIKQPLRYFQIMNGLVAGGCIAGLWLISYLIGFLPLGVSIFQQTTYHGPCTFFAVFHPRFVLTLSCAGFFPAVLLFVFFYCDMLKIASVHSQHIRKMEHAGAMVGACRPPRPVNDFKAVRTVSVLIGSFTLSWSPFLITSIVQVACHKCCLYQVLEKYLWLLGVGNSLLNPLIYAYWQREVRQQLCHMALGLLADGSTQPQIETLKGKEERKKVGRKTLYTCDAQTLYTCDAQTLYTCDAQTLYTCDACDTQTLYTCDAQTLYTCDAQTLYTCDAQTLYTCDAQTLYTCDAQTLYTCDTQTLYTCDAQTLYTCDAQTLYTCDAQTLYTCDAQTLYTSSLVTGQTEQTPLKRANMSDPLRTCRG

[3] = biological target: T3, Glucose-dependent insulinotropic receptor (Rattus norvegicus) (UniProt Q7TQN8); test: Agonist activity at rat GPR119 by HTRF cAMP assay relative to AR231453; assay type: functional
T3 sequence (whole entry): T2 sequence (Q7TQN8 whole entry)

[4] = Half life in rat liver microsomes; assay type: ADME
[5] = Half life in mouse liver microsomes; assay type: ADME
Uncharacterized protein = biological target: T4, Uncharacterized protein (Canis lupus familiaris, UniProt A0A8C0THM6); test: Agonist activity at canine GPR119 by HTRF cAMP assay
T4 sequence (A0A8C0THM6 whole entry): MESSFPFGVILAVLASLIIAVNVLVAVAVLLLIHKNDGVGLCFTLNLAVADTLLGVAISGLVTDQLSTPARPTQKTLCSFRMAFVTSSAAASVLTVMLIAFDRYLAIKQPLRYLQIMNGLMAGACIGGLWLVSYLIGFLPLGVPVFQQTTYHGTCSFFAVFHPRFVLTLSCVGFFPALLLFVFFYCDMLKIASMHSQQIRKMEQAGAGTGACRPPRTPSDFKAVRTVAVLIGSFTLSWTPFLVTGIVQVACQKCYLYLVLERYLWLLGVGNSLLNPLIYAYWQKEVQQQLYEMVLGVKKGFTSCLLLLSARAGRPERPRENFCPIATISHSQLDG

[6] = biological target: T5, Glucose-dependent insulinotropic receptor (Mus musculus, UniProt Q7TQP3); test: Agonist activity at mouse GPR119 by HTRF cAMP assay; assay type: functional
T5 sequence (Q7TQP3 whole entry): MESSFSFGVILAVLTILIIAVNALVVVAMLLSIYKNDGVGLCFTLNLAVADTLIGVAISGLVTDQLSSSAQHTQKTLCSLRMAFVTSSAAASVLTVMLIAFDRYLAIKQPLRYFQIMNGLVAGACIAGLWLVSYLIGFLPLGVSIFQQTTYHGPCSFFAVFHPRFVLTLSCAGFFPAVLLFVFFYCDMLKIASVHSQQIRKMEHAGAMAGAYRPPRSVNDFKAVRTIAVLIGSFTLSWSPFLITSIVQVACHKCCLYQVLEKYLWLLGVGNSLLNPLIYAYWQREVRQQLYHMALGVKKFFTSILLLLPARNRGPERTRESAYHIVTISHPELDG

[7] = biological target: T6, Glucose-dependent insulinotropic receptor (Mus musculus) (UniProt Q7TQP3); test: Agonist activity at mouse GPR119 by HTRF cAMP assay relative to AR231453; assay type: functional
T6 sequence (whole entry): T5 sequence (Q7TQP3 whole entry)

[8] = Half life in human hepatocytes; assay type: ADME, cell-based, Hepatocyte
[9] = Plasma protein binding in rat; assay type: ADME, cell-free; details: read-out: PPB (converted)
[10] = Plasma protein binding in mouse; assay type: ADME, organism-based; details: read-out: PPB (converted)
[11] = Ratio of drug level in brain to plasma in Sprague-Dawley rat at 2 mg/kg, po measured at 2 hrs; assay type: ADME, organism-based; details: read-out: BPR
How it was run: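 Abbreviated CNS study in male SD rats given 2 mg/kg orally in 20% hp-β-CD; brain (ng/g) and plasma (ng/mL) levels sampled at 2 h post-dose, brain/plasma ratio calculated.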

Rattus norvegicus [12] = test: Antidiabetic activity in Zucker diabetic fatty rat assessed as suppression of plasma glucose AUC at 3 mg/kg administered 60 mins prior to glucose challenge by OGTT relative to vehicle-treated control; assay type: functional
Rattus norvegicus [13] = test: Antidiabetic activity in Zucker diabetic fatty rat assessed as suppression of plasma glucose AUC at 10 mg/kg administered 60 mins prior to glucose challenge by OGTT relative to vehicle-treated control; assay type: functional
Rattus norvegicus [14] = test: Antidiabetic activity in Zucker diabetic fatty rat assessed as decrease in HbA1C level at 1 mg/kg, qd administered over 4 weeks measured on day 28 post last dose relative to vehicle-treated control; assay type: functional; parameters: scale not given: the % may be the effect or the level left
How it was run: (§1)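 Chronic study in ZDF rats: once-daily dosing at 1, 3 or 10 mg/kg for 4 weeks, vehicle 0.5% methylcellulose; fed glucose and body weight tracked at dosing times, HbA1c measured on day 28 relative to vehicle.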

Rattus norvegicus [15] = test: Antidiabetic activity in Zucker diabetic fatty rat assessed as decrease in HbA1C level at 10 mg/kg, qd administered over 4 weeks measured on day 28 post last dose relative to vehicle-treated control; assay type: functional; parameters: scale not given: the % may be the effect or the level left; how it was run: as §1
Rattus norvegicus [16] = test: Antidiabetic activity in Zucker diabetic fatty rat assessed as decrease in HbA1C level administered as qd over 4 weeks measured on day 28 post last dose; assay type: functional, organism-based; how it was run: as §1
Rattus norvegicus [17] = test: Toxicity in Zucker diabetic fatty rat assessed as effect on body weight at 1 to 10 mg/kg, qd administered over 4 weeks measured during compound dosing; assay type: organism-based; details: in vivo, 672 h; how it was run: as §1
Cytochrome P450 2C9 = Cytochrome P450 2C9 (Homo sapiens, UniProt P11712); test: Inhibition of CYP2C9 in human liver microsomes; assay type: ADME
Chain of Cytochrome P450 2C9 (P11712 whole entry): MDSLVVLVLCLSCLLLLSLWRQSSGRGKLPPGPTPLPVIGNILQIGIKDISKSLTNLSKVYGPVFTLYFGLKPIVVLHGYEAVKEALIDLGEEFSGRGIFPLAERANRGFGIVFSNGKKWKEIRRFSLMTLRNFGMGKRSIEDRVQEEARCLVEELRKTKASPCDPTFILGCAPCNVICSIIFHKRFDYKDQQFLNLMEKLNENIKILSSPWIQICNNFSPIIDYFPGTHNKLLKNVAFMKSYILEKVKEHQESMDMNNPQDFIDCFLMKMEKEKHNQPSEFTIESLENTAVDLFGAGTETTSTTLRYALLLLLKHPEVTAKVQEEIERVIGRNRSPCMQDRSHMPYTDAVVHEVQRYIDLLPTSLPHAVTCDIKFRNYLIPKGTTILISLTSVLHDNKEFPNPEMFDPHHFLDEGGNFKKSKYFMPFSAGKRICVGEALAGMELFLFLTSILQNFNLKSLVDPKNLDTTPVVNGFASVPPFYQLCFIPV

Cytochrome P450 2C19 = Cytochrome P450 2C19 (Homo sapiens, UniProt P33261); test: Inhibition of CYP2C19 in human liver microsomes; assay type: ADME
Chain of Cytochrome P450 2C19 (P33261 whole entry): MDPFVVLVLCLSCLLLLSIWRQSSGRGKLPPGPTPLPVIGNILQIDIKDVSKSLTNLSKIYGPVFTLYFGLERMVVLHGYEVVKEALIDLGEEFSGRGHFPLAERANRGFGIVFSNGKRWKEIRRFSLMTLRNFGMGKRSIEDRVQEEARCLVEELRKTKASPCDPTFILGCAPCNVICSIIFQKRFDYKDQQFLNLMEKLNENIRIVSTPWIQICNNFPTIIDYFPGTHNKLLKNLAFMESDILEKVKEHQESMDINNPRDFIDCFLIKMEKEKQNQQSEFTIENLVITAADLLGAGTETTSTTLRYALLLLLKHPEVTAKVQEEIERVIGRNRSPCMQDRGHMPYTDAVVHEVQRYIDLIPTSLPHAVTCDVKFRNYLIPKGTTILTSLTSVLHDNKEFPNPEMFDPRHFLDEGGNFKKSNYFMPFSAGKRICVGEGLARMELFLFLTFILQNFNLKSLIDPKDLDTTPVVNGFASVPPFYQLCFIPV

Cytochrome P450 3A4 = Cytochrome P450 3A4 (Homo sapiens, UniProt P08684); test: Inhibition of CYP3A4 in human liver microsomes; assay type: ADME
Chain of Cytochrome P450 3A4 (P08684 whole entry): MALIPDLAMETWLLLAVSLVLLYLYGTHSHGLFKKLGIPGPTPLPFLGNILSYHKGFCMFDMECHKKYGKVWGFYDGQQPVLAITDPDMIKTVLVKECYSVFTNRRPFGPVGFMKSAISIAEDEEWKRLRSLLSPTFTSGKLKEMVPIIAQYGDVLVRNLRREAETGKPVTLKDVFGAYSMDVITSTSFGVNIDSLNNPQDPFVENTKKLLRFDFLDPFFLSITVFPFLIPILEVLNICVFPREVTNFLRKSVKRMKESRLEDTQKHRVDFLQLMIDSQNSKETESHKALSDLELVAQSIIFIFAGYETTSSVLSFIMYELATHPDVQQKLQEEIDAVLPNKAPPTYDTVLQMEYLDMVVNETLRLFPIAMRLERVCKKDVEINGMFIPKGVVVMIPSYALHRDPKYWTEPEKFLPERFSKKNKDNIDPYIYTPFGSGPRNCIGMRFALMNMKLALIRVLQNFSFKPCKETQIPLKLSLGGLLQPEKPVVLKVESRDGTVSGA

Cytochrome P450 2D6 = Cytochrome P450 2D6 (Homo sapiens, UniProt P10635); test: Inhibition of CYP2D6 in human liver microsomes; assay type: ADME
Chain of Cytochrome P450 2D6 (P10635 whole entry): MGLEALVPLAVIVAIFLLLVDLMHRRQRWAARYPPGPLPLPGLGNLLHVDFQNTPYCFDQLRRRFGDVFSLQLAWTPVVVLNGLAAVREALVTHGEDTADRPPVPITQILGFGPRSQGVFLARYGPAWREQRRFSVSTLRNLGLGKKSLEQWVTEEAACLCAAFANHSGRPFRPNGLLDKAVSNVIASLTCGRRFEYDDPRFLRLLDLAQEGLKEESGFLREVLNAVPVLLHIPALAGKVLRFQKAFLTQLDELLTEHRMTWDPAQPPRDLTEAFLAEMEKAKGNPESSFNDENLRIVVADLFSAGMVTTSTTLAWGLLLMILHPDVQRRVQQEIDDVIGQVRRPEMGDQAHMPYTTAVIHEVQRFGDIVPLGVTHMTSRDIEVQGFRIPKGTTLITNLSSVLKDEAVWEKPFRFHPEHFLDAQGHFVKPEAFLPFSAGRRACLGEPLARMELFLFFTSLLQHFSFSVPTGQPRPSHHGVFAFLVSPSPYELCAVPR

[18] = Time-dependent inhibition of CYP450 in human liver microsomes; assay type: ADME
HepG2 = test: Cytotoxicity against human HepG2 cells; assay type: cell-based

Question: For `C[C@@H](OC(=O)N1CCC(O[C@H]2CC[C@H](Oc3cnc(S(C)(=O)=O)cn3)CC2)CC1)C(F)(F)F`, which Emax [1] is on record?
Answer: 106%

Question: And the EC50 [2]?
Answer: 28.8 nM

Question: And the Emax [3]?
Answer: 120%

Question: And the half-life [4]?
Answer: > 1 h

Question: What about the half-life [5] of the same compound?
Answer: > 1 h

Question: What about the EC50 (Uncharacterized protein) of the same compound?
Answer: 6.1 nM

Question: What about the EC50 [6] of the same compound?
Answer: 20.5 nM

Question: What about the Emax [7] of the same compound?
Answer: 130%

Question: And the half-life [8]?
Answer: > 2 h

Question: What about the fraction unbound [9] of the same compound?
Answer: 0.04

Question: And the fraction unbound [10]?
Answer: 0.065

Question: What about the Kp at 2 h [11] of the same compound?
Answer: 0.98

Question: And the Activity (Rattus norvegicus [12])?
Answer: 43%

Question: What about the Activity (Rattus norvegicus [13]) of the same compound?
Answer: 58%

Question: And the Activity (Rattus norvegicus [14])?
Answer: 1.63%

Question: What about the Activity (Rattus norvegicus [15]) of the same compound?
Answer: 2.58%

Question: What about the Activity (Rattus norvegicus [16]) of the same compound?
Answer: Dose-dependent effect

Question: And the Activity (Rattus norvegicus [17])?
Answer: Non-toxic

Question: What about the INH (Cytochrome P450 2C9) of the same compound?
Answer: 27.5 µM

Question: What about the INH (Cytochrome P450 2C19) of the same compound?
Answer: 23.4 µM

Question: And the INH (Cytochrome P450 3A4)?
Answer: > 50 µM

Question: And the INH (Cytochrome P450 2D6)?
Answer: > 50 µM

Question: And the TDI [18]?
Answer: Not Active

Question: And the Activity (HepG2)?
Answer: Non-toxic
